According to ChEMBL document CHEMBL3407422, “2-(2-oxo-morpholin-3-yl)-acetamide derivatives as broad-spectrum antifungal agents” (J Med Chem, 2015):
Values after ≈ are worked out from the molar mass of the structure shown. Values belong to the compound of their own block, whether it stands above or below them. Active and inactive are the calls of the source. The rule behind the calls is not given here.

Key:
[1] = test system: Trichophyton mentagrophytes; assay: Fungicidal activity against Trichophyton mentagrophytes B70554; type: functional, organism-based
Procedure, shortened: (§1)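 Inoculum of 10^3 CFU in RPMI-MOPS added to prediluted compound, highest concentration 64 µM. Growth read by resazurin fluorescence (ex 550, em 590 nm). IC50 is 50% growth inhibition versus untreated controls. Three independent replicates.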

Trichophyton rubrum = assay: Fungicidal activity against Trichophyton rubrum B68183; type: functional, organism-based; procedure, shortened: as §1
Candida albicans [2] = assay: Antifungal activity against Candida albicans SC5314 after 24 hrs; type: functional
Procedure, shortened: (§2)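 Overnight YPD cultures diluted in PBS (1/200 for C. albicans, 1/400 for C. glabrata). Cells treated with compound, or 2.5% DMSO as solvent control, for 24 h at 37 °C. CFUs then counted; MFC is the concentration giving 99% killing of the inoculum.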

Nakaseomyces glabratus = assay: Antifungal activity against Candida glabrata BG2 after 24 hrs; type: functional; procedure, shortened: as §2
Aspergillus fumigatus = assay: Antifungal activity against Aspergillus fumigatus CBS 117202 after 24 hrs by two-fold dilution method; type: functional; conditions: CBS 117202, 24 h
Procedure, shortened: (§3)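 Spores at 2×10^4 spores/mL in potato dextrose broth, incubated with a 2-fold compound dilution series for 24 h at 25 °C. Growth read by microspectrophotometry of the liquid cultures. MIC taken as the lowest concentration inhibiting fungal growth.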

[3] = Half life in human plasma; type: ADME, cell-free
Aspergillus flavus = assay: Antifungal activity against Aspergillus flavus CBS111.45 after 24 hrs by two-fold dilution method; type: functional; conditions: CBS111.45, 24 h; procedure, shortened: as §3
Microsporum canis = assay: Fungicidal activity against Microsporum canis B68128; type: functional; procedure, shortened: as §1
Sporothrix schenckii = assay: Fungicidal activity against Sporothrix schenckii B62482; type: functional, organism-based; procedure, shortened: as §1
[4] = Cytotoxicity against human MRC5 SV2 cells after 72 hrs by fluorescence assay; type: cell-based
Procedure, shortened: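 MRC-5 SV2 cells (10^4/well) grown in MEM with L-glutamine, NaHCO3 and 5% FCS. Incubated with compound 72 h at 37 °C, 5% CO2, then resazurin added for 24 h. Fluorescence read at ex 530, em 590 nm.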

[5] = Kinetic solubility of the compound at pH 7.4; type: physicochemical; conditions: buffer, read-out: Kinetic_solubility
[6] = Apparent permeability from apical to basolateral side in human Caco2 cells; type: ADME, cell-based; conditions: Caco-2
[7] = Apparent permeability from basolateral to apical side in human Caco2 cells; type: ADME, cell-based; conditions: Caco-2
[8] = Plasma protein binding in human; type: ADME, cell-free; conditions: read-out: PPB (converted)
[9] = Half life in simulated gastric fluid at pH 1.2; type: ADME
Procedure, shortened: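 Stability in simulated gastric fluid containing 800000 Units/L pepsin at pH 1.2; half-life reported.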

[10] = Half life in simulated intestinal fluid […]; type: ADME
[11] = Half life in human liver microsomes; type: ADME
[12] = Half life in mouse liver microsomes; type: ADME
hERG (KCNH2) = hERG (KCNH2) (Homo sapiens, UniProt Q12809); assay: Inhibition of human ERG channel at 10 uM
CYP1A2 = target: T1, CYP1A2 (Homo sapiens, UniProt P05177); assay: Inhibition of CYP1A2 (unknown origin) at 10 uM; type: ADME
T1 sequence (P05177 whole entry): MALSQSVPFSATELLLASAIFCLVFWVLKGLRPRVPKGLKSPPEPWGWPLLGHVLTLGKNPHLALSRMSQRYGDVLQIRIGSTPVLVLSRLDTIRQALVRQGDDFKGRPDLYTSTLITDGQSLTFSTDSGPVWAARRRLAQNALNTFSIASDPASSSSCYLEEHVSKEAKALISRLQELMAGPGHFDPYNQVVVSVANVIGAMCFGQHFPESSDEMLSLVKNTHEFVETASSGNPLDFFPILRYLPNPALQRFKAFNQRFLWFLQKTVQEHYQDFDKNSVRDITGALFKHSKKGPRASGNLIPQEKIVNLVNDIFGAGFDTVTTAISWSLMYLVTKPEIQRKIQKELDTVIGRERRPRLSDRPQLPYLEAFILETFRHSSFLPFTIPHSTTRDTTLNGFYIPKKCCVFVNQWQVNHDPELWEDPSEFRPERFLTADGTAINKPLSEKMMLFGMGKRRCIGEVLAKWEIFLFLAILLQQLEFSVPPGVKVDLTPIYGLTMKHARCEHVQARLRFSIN

CYP2C9 = CYP2C9 (Homo sapiens, UniProt P11712); assay: Inhibition of CYP2C9 (unknown origin) at 10 uM; type: ADME
CYP2C19 = CYP2C19 (Homo sapiens, UniProt P33261); assay: Inhibition of CYP2C19 (unknown origin) at 10 uM; type: ADME
CYP2D6 = CYP2D6 (Homo sapiens, UniProt P10635); assay: Inhibition of CYP2D6 (unknown origin) at 10 uM; type: ADME
CYP3A4 = CYP3A4 (Homo sapiens, UniProt P08684); assay: Inhibition of CYP3A4 (unknown origin) at 10 uM; type: ADME
[13] = Drug metabolism in mouse liver microsomes at 10 uM after 90 mins by LC-MS/MS analysis; type: ADME; conditions: 1.5 h
Candida albicans [14] = assay: Antifungal activity against Candida albicans SC5314 infected in BALB/c mouse assessed as reduction in reduction in fungal load in kidney at 10 mg/kg/day, ip for 5 days relative to vehicle-treated control; type: functional, organism-based
Procedure, shortened: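 BALB/c mice given cyclophosphamide 100 mg/kg at 4 days and 24 h before infection and at 3 days after. Infected IV with 2×10^3 SC5314 cells in saline. Dosed IP daily for 5 days from 16 h post-infection, in DMSO/0.5% methylcellulose (5/95). Organs taken on day 7, homogenized and plated on BHI agar (18 h, 37 °C). CFU/g compared with vehicle.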

[15] = Half life in mouse plasma; type: ADME, cell-free

CYP2C9, sequence (P11712 whole entry): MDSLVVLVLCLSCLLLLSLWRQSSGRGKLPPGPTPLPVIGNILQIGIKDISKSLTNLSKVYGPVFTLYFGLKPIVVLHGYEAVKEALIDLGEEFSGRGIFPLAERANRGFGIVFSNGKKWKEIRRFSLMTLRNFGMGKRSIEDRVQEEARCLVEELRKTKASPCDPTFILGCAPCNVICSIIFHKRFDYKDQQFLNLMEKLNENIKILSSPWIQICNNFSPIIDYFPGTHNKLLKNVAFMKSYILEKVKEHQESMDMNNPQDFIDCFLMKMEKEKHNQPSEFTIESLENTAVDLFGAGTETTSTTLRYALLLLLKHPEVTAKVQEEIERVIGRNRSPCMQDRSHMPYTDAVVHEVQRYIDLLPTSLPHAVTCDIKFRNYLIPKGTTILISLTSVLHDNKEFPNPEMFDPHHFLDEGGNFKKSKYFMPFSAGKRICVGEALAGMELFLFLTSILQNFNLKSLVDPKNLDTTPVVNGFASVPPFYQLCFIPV
CYP2C19, sequence (P33261 whole entry): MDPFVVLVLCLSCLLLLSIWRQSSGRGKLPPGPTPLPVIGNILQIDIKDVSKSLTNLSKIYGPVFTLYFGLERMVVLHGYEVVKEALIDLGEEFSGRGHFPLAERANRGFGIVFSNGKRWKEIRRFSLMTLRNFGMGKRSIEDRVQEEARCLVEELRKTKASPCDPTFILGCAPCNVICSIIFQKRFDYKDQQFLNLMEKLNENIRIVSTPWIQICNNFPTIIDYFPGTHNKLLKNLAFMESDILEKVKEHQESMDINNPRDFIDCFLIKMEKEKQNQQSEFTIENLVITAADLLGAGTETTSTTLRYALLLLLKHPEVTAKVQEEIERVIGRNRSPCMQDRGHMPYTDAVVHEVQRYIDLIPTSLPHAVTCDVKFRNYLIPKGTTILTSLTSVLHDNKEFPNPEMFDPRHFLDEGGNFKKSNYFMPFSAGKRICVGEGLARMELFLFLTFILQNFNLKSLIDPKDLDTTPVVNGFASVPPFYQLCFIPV
hERG (KCNH2), sequence (Q12809 whole entry): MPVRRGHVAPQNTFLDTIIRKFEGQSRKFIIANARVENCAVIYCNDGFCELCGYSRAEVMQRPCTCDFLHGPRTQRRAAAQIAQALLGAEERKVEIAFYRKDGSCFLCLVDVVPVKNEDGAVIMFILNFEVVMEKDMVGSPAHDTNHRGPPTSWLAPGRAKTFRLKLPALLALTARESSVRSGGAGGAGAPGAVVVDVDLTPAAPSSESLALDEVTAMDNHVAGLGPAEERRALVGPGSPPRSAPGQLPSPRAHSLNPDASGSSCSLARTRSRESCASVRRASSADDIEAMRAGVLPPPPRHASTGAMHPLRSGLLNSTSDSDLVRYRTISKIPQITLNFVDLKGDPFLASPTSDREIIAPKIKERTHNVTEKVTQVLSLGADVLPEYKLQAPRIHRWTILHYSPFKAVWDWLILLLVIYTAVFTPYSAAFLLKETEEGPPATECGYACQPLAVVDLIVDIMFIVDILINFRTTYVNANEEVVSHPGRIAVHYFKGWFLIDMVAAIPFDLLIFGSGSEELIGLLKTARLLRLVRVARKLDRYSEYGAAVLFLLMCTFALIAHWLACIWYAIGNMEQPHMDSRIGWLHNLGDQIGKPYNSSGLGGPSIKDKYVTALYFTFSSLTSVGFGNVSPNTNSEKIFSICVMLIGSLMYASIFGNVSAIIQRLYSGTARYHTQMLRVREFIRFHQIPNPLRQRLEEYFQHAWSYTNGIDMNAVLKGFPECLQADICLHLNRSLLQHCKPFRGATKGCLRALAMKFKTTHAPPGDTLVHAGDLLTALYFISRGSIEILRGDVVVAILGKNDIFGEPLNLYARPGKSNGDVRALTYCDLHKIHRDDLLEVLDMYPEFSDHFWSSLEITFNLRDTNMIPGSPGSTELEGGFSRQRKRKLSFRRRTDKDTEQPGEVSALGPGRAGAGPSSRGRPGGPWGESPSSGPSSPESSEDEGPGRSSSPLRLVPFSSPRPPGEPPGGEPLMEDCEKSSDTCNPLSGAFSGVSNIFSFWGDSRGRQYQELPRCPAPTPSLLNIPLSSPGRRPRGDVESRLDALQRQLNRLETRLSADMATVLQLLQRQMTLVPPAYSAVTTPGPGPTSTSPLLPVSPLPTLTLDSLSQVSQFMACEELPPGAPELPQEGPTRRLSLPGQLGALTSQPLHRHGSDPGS
CYP2D6, sequence (P10635 whole entry): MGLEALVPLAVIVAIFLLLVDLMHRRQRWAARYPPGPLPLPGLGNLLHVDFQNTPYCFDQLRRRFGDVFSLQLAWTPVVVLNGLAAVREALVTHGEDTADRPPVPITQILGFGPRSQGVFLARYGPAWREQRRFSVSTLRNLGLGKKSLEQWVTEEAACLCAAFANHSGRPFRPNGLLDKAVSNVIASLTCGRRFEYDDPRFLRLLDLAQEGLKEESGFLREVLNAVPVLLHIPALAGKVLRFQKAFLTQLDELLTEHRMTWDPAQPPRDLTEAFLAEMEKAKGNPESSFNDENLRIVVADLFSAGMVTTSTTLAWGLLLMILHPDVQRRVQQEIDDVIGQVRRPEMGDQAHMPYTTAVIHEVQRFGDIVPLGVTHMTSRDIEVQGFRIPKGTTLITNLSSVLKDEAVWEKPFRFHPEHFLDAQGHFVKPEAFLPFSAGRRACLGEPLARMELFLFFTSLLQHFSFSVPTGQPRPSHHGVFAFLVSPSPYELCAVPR
CYP3A4, sequence (P08684 whole entry): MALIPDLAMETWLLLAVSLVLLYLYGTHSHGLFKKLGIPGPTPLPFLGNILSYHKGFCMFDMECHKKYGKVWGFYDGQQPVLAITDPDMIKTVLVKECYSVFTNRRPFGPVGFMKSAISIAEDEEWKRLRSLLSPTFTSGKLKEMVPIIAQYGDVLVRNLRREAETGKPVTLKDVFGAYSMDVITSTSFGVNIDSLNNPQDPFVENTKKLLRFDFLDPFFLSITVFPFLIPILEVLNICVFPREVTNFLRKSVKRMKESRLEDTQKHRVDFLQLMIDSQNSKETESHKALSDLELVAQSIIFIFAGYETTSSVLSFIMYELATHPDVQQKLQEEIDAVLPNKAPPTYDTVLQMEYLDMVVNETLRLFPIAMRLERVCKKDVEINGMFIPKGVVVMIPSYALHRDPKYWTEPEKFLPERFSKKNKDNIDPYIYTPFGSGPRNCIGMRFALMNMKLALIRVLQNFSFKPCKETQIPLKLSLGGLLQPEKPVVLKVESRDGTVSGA

SMILES: CN(C/C=C/C#CC(C)(C)C)Cc1cccc2ccccc12 [TERBINAFINE]
IC50 [1]: 0.02 µg/mL (≈ 0.0686 µM)
IC50 (Trichophyton rubrum): 0.02 µg/mL (≈ 0.0686 µM)

SMILES: CC(C)c1ccc(NC(=O)CC2C(=O)OC(C)(C)CN2S(C)(=O)=O)cc1 (stereo unspecified)
MFC99 (Candida albicans [2]): >25 µg/mL

SMILES: CCN1CC(C)(C)OC(=O)C1CC(=O)Nc1ccc2c(ccn2C)c1 (stereo unspecified)
MFC99 (Candida albicans [2]): 12.5 µg/mL (≈ 36.4 µM)
MFC99 (Nakaseomyces glabratus): 50 µg/mL (≈ 146 µM)
MIC (Aspergillus fumigatus): 3.1 µg/mL (≈ 9.03 µM)
MIC (Aspergillus flavus): 25 µg/mL (≈ 72.8 µM)
IC50 [1]: 11 µg/mL (≈ 32 µM)
IC50 (Trichophyton rubrum): 11 µg/mL (≈ 32 µM)
IC50 (Microsporum canis): 6.2 µg/mL (≈ 18.1 µM)
IC50 (Sporothrix schenckii): 10 µg/mL (≈ 29.1 µM)
CC50 at 72 h [4]: > 20 µg/mL

SMILES: CCN1CC(C)(C)OC(=O)C1CC(=O)N(C)c1ccccc1 (stereo unspecified)
MFC99 (Candida albicans [2]): >50 µg/mL

More lines, main results first:

MIC (Aspergillus fumigatus): 1.6 µg/mL (≈ 4.81 µM)
half-life [3]: > 240 min
MIC (Aspergillus flavus): 12.5 µg/mL (≈ 37.6 µM)
solubility kinetic [5]: 50 µM (≈ 16.6 µg/mL)
Papp A→B [6]: 65 ×10⁻⁶ cm/s
Papp B→A [7]: 35 ×10⁻⁶ cm/s
fraction unbound [8]: 0.061
half-life [9]: > 240 min
half-life [10]: > 240 min
half-life [11]: 29 min
half-life [12]: 6 min
inhibition at 10 µM (CYP1A2): < 40%
inhibition at 10 µM (CYP2C9): < 40%
inhibition at 10 µM (CYP2C19): < 40%
inhibition at 10 µM (CYP2D6): < 40%
inhibition at 10 µM (CYP3A4): < 40%
Drug metabolism [13]: metabolite_detected
SMILES: CCN1CC(C)(C)OC(=O)C1CC(=O)Nc1ccc(C(C)C)cc1 (stereo unspecified)
MFC99 (Candida albicans [2]): 12.5 µg/mL (≈ 37.6 µM)
MFC99 (Nakaseomyces glabratus): 25 µg/mL (≈ 75.2 µM)
IC50 [1]: 10.6 µg/mL (≈ 31.9 µM)
IC50 (Trichophyton rubrum): 6.3 µg/mL (≈ 19 µM)
IC50 (Microsporum canis): 6.6 µg/mL (≈ 19.9 µM)
IC50 (Sporothrix schenckii): 11.8 µg/mL (≈ 35.5 µM)
CC50 at 72 h [4]: > 20 µg/mL
inhibition at 10 µM (hERG (KCNH2)): 11%
Activity (Candida albicans [14]): Active

MIC (Aspergillus fumigatus): 12.5 µg/mL (≈ 41.1 µM)
half-life [3]: 22 min
half-life [15]: 32 min
SMILES: CCN1CCOC(=O)C1CC(=O)Nc1ccc(C(C)C)cc1 (stereo unspecified)
MFC99 (Candida albicans [2]): 12.5 µg/mL (≈ 41.1 µM)
MFC99 (Nakaseomyces glabratus): 12.5 µg/mL (≈ 41.1 µM)

half-life [3]: 31 min
SMILES: CCN1C[C@@H](c2ccccc2)OC(=O)C1CC(=O)Nc1ccc(C(C)C)cc1 (stereo partly specified)
MFC99 (Candida albicans [2]): 12.5 µg/mL (≈ 32.9 µM)
